# From ChEMBL document CHEMBL4699493, “Development of Bis-cyclic Imidazolidine-4-one Derivatives as Potent Antibacterial Agents” (J Med Chem, 2020)
# What was measured:
# Staphylococcus aureus [1] = experiment: Antibacterial activity against methicillin-resistant Staphylococcus aureus ATCC 33591; type: functional
# How it was run: (§1)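 Broth microdilution in TSB. Strains were grown 16 h, subcultured 6 h to log phase, then diluted to 10^6 CFU/mL by OD600. Compound came from a 5 mg/mL DMSO stock diluted in TSB and serially diluted, top final concentration 25 μg/mL. MIC was the lowest concentration giving complete growth inhibition. Done ≥3 times in duplicate.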
# [2] = system: Staphylococcus epidermidis; experiment: Antibacterial activity against methicillin-resistant Staphylococcus epidermidis RP62A; type: functional; how it was run: as §1
# Escherichia coli = experiment: Antibacterial activity against Escherichia coli ATCC 25922; type: functional
# How it was run: (§2)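 Broth microdilution in TSB. Stocks at 5 mg/mL in DMSO diluted with TSB to 100 μg/mL, then serially diluted; highest test concentration 25 μg/mL. Bacteria grown 16 h, subcultured 6 h to log phase, adjusted to 10^6 CFU/mL by OD600. MIC = lowest concentration giving complete growth inhibition. At least three repeats, each in duplicate.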
# Klebsiella pneumoniae = experiment: Antibacterial activity against Klebsiella pneumoniae ATCC 13383; type: functional; how it was run: as §2
# [3] = Hemolytic activity against mouse RBC measured after 1 hr by microplate reader analysis; type: ADME, cell-based, Erythrocyte; conditions: mouse red blood cells (erythrocytes)
# How it was run: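 Mouse red blood cells collected by centrifugation (500–700g, 10 min), washed three times in PBS, and diluted 20-fold in PBS. Mixed with 2-fold serial dilutions of compound (starting at 1 mg/mL in PBS) and incubated 1 h at 37 °C. After centrifugation, supernatant absorbance read at 540 nm. % hemolysis calculated relative to PBS (0%) and 2% Triton (100%). At least three repeats in duplicate.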
# [4] = Selectivity ratio of HC50 for hemolytic activity against mouse RBC to MIC for methicillin-resistant Staphylococcus aureus; type: toxicity; conditions: mouse red blood cells (erythrocytes)
# How it was run: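 Mouse RBCs were washed three times in PBS and diluted in 20 volumes of PBS. They were mixed with compound 2-fold serially diluted from 1 mg/mL in PBS, incubated 1 h at 37 °C, then centrifuged; supernatant read at A540. % hemolysis was calculated against PBS (0%) and 2% Triton (100%). Done ≥3 times in duplicate. HC50 was divided by the MRSA MIC.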
# Staphylococcus aureus [5] = experiment: Antibacterial activity against methicillin-resistant Staphylococcus aureus ATCC 33591 assessed as ratio of MIC after and before 13 serial passages; type: functional
# How it was run: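 Serial-passage resistance test. A first MIC was run by TSB broth microdilution. Bacteria from the well after the last clear well were resuspended to about 10^6 CFU/mL for the next MIC. This was repeated for 13 passages.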
Structure (SMILES),MIC (Staphylococcus aureus [1]),MIC [2],MIC (Escherichia coli),MIC (Klebsiella pneumoniae),HC50 at 1 h [3],selectivity ratio [4],Ratio (Staphylococcus aureus [5])
CCCCCC(=O)N[C@@H](CCCCN)CN1CC(=O)N(c2ccc(N3CN(C[C@H](CCCCN)NC(=O)CCCCC)CC3=O)cc2)C1,> 25 µg/mL,> 25 µg/mL,> 25 µg/mL,> 25 µg/mL,> 250 µg/mL,–,–
NCCCC(=O)N[C@@H](Cc1ccccc1)CN1CC(=O)N(c2ccc(N3CN(C[C@H](Cc4ccccc4)NC(=O)CCCN)CC3=O)cc2)C1,> 25 µg/mL,> 25 µg/mL,> 25 µg/mL,> 25 µg/mL,> 250 µg/mL,–,–
O=C(O)c1cn(C2CC2)c2cc(N3CCNCC3)c(F)cc2c1=O [CIPROFLOXACIN],0.15 µg/mL,0.15 µg/mL,0.07 µg/mL,0.3 µg/mL,–,–,–
CCCCCCCCCC(=O)N[C@@H](CCCCN)CNCC(=O)Nc1ccc(NC(=O)CNC[C@H](CCCCN)NC(=O)CCCCCCCCC)cc1,2 µg/mL,2 µg/mL,> 25 µg/mL,> 25 µg/mL,> 250 µg/mL,> 125,–
CCCCCCCC(=O)N[C@@H](CCCCN)CN1CC(=O)N(c2ccc(N3CN(C[C@H](CCCCN)NC(=O)CCCCCCC)CC3=O)cc2)C1,> 25 µg/mL,> 25 µg/mL,> 25 µg/mL,> 25 µg/mL,> 250 µg/mL,–,–
NCCCC[C@@H](CN1CC(=O)N(c2ccc(N3CN(C[C@H](CCCCN)NC(=O)Cc4ccc5ccccc5c4)CC3=O)cc2)C1)NC(=O)Cc1ccc2ccccc2c1,> 25 µg/mL,> 25 µg/mL,> 25 µg/mL,> 25 µg/mL,> 250 µg/mL,–,–
CCCCCCCCCCCC(=O)N[C@@H](CCCCN)CN1CC(=O)N(c2ccc(N3CN(C[C@H](CCCCN)NC(=O)CCCCCCCCCCC)CC3=O)cc2)C1,1 µg/mL,2 µg/mL,> 25 µg/mL,> 25 µg/mL,> 250 µg/mL,> 250,–
CCCCCCCCCC(=O)N[C@@H](CCCCNC(=N)N)CN1CC(=O)N(c2ccc(N3CN(C[C@H](CCCCNC(=N)N)NC(=O)CCCCCCCCC)CC3=O)cc2)C1,1 µg/mL,5 µg/mL,> 25 µg/mL,5 µg/mL,125 µg/mL,125,–
CCCCCCCCCC(=O)N[C@@H](Cc1ccccc1)CN1CC(=O)N(c2ccc(N3CN(C[C@H](Cc4ccccc4)NC(=O)CCCCCCCCC)CC3=O)cc2)C1,> 25 µg/mL,> 25 µg/mL,> 25 µg/mL,> 25 µg/mL,> 250 µg/mL,–,–
N=C(N)NCCCC[C@@H](CN1CC(=O)N(c2ccc(N3CN(C[C@H](CCCCNC(=N)N)NC(=O)CC45C[C@H]6C[C@@H](C4)C[C@@H](C5)C6)CC3=O)cc2)C1)NC(=O)CC12C[C@H]3C[C@@H](C1)C[C@@H](C2)C3,1 µg/mL,2 µg/mL,> 25 µg/mL,> 25 µg/mL,250 µg/mL,250,–
CCn1cc(C(=O)O)c(=O)c2cc(F)c(N3CCNCC3)cc21 [NORFLOXACIN],–,–,–,–,–,–,> 22
CCCCCCCCCCCCCC(=O)N[C@@H](CCCCN)CN1CC(=O)N(c2ccc(N3CN(C[C@H](CCCCN)NC(=O)CCCCCCCCCCCCC)CC3=O)cc2)C1,> 25 µg/mL,> 25 µg/mL,> 25 µg/mL,> 25 µg/mL,> 250 µg/mL,–,–
NCCCC[C@@H](CN1CC(=O)N(c2ccc(N3CN(C[C@H](CCCCN)NC(=O)CC45C[C@H]6C[C@@H](C4)C[C@@H](C5)C6)CC3=O)cc2)C1)NC(=O)CC12C[C@H]3C[C@@H](C1)C[C@@H](C2)C3,> 25 µg/mL,> 25 µg/mL,> 25 µg/mL,> 25 µg/mL,> 250 µg/mL,–,–
CCCCCCCCCCCCCCCC(=O)N[C@@H](CCCCN)CN1CC(=O)N(c2ccc(N3CN(C[C@H](CCCCN)NC(=O)CCCCCCCCCCCCCCC)CC3=O)cc2)C1,> 25 µg/mL,> 25 µg/mL,> 25 µg/mL,> 25 µg/mL,> 250 µg/mL,–,–
